Assay results: ChEMBL document CHEMBL2380266, “1,4-Benzothiazine ATP-sensitive potassium channel openers: modifications at the C-2 and C-6 positions” (J Med Chem, 2013)
Active and inactive are the calls of the source. The calls are words filed in the database; no cut-off is given here.

Key:
Aorta [1] = test: Vasorelaxant activity in Wistar rat endothelium-denuded aortic rings assessed as reduction of KCl-induced contraction relative to control; assay type: functional
Procedure, shortened: (§1)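 Thoracic aortic rings from male Wistar rats (250−350 g), endothelium removed. Removal confirmed by <10% relaxation to 10 μM ACh. Rings contracted with 25 mM KCl; at plateau, test agent added cumulatively in 3-fold increasing concentrations. DMSO stocks (10 mM) diluted in water. Emax given as % of KCl tone; pIC50 is the half-reduction of tone; 5−10 experiments.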

Aorta [2] = test: Vasorelaxant activity in Wistar rat endothelium-denuded aortic rings assessed as reduction of KCl-induced contraction in presence of glibenclamide; assay type: functional, tissue-based
Procedure, shortened: (§2)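 Endothelium-denuded Wistar rat aortic rings; 1 μM glibenclamide added before the 25 mM KCl contraction, then test agent added cumulatively in 3-fold increasing concentrations. Vasorelaxation expressed as % of KCl-induced tone; pIC50 from the half-reduction of tone; 5−10 experiments.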

Aorta [3] = test: Vasorelaxant activity in Wistar rat endothelium-denuded aortic rings assessed as reduction of KCl-induced contraction in presence of glibenclamide relative to control; assay type: functional; procedure, shortened: as §2
Aorta [4] = test: Vasorelaxant activity in Wistar rat endothelium-denuded aortic rings assessed as reduction of KCl-induced contraction; assay type: functional, tissue-based; procedure, shortened: as §1
Homo sapiens [5] = organism: Homo sapiens; test: Activation of ATP-sensitive potassium channel in human aortic smooth muscle cells assessed as membrane hyperpolarization at 10 uM by DiBAC4(3) dye-based spectrofluorimetric analysis in presence of glibenclamide
Procedure, shortened: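 Same DiBAC4(3) setup in HASMCs (2.5 μM dye, 1 h loading, pH 7.4, ex 488 / em 520 nm). Glibenclamide was added 10 min before the test agent. Relative fluorescence decrease expressed as % of the 100 μM LCRK maximal effect; six replicates.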

[6] = (§3) Activation of ATP-sensitive potassium channel in human aortic smooth muscle cells assessed as membrane hyperpolarization by DiBAC4(3) dye-based spectrofluorimetric analysis
Procedure, shortened: (§4)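 HASMCs grown in medium 231 with SMGS at 37 °C, 5% CO2, seeded on gelatin 24 h before use. Loaded 1 h with 2.5 μM DiBAC4(3) in HEPES buffer pH 7.4 at room temperature. Fluorescence read at ex 488 / em 520 nm before and after compound. Relative fluorescence decrease (Ft−F0)/F0 expressed as % of the 100 μM LCRK effect. pEC50 derived; six replicates.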

Rattus norvegicus [7] = organism: Rattus norvegicus; test: Activation of ATP-sensitive potassium channel in Wistar rat pancreatic islets assessed as reduction in high glucose-induced insulin secretion at 80 uM after 1 hr by radioimmunoassay in presence of glibenclamide
Procedure, shortened: (§5)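 Islets from male Wistar rats (200−250 g), isolated by collagenase duct cannulation with density-gradient purification and cultured 24 h in RPMI (5.6 mM glucose). Ten islets per well were preincubated 30 min in KRH pH 7.4 with 2.8 mM glucose and 1% BSA, then incubated 1 h with 16.7 mM glucose ± glibenclamide 1 μM. Released insulin was measured by RIA, at least five replicas.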

Rattus norvegicus [8] = organism: Rattus norvegicus; test: Activation of ATP-sensitive potassium channel in Wistar rat pancreatic islets assessed as reduction in high glucose-induced insulin secretion at 80 uM after 1 hr by radioimmunoassay; procedure, shortened: as §5
Rattus norvegicus [9] = organism: Rattus norvegicus; test: Activation of ATP-sensitive potassium channel in Wistar rat pancreatic islets assessed as reduction in high glucose-induced insulin secretion after 1 hr by radioimmunoassay
Procedure, shortened: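 Islets from male Wistar rats (200−250 g), collagenase isolation, cultured 24 h in RPMI (5.6 mM glucose). Batches of 10 islets preincubated 30 min in KRH pH 7.4 with 2.8 mM glucose and 1% BSA, then incubated 1 h with 2.8 or 16.7 mM glucose ± test agent at 1 to 1000 nM. Released insulin measured by RIA. At least five replicas.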

Homo sapiens [10] = organism: Homo sapiens; test: as §3; procedure, shortened: as §4
Homo sapiens [11] = organism: Homo sapiens; test: Activation of ATP-sensitive potassium channel in human aortic smooth muscle cells assessed as membrane hyperpolarization at 0.1 to 100 uM by DiBAC4(3) dye-based spectrofluorimetric analysis relative to LCRK; procedure, shortened: as §4
Aorta [12] = test: Vasorelaxant activity in Wistar rat endothelium-denuded aortic rings relative to LCRK; assay type: functional; procedure, shortened: as §1

Structure (SMILES) | Emax (Aorta [1]) [%] | IC50 (Aorta [2]) [nM] | Emax (Aorta [3]) [%] | IC50 (Aorta [4]) [nM] | Activity (Homo sapiens [5]) | EC50 [6] [nM] | Activity (Rattus norvegicus [7]) | Activity (Rattus norvegicus [8]) | Activity (Rattus norvegicus [9]) | Activity (Homo sapiens [10]) | Emax (Homo sapiens [11]) [%] | Ratio (Aorta [12])
CC1(C)CN(C2=CCCC2=O)c2cc(C(F)(F)F)ccc2S1 | 92 | 8.32 | 96 | 0.0417 |  |  |  |  |  |  |  | 
CC1(C)Oc2ccc(C#N)cc2[C@@H](N2CCCC2=O)[C@@H]1O [LEVCROMAKALIM] | 99 | 2510 | 93 | 324 | inactive | 5370 |  |  |  |  |  | 
O=C1CCC=C1N1CCSc2ccc(C(F)(F)F)cc21 | 94 | 23400 | 64 | 537 |  |  |  |  |  |  |  | 
CC1(C)CN(C2=CCCC2=O)c2cc(N)ccc2S1 | 96 |  |  | 3980 |  |  |  |  |  |  |  | 
CC1(C)CSc2ccc(C(F)(F)F)cc2N1C1=CCCC1=O | 89 |  |  | 66.1 |  |  |  |  |  |  |  | 
CC1(C)CN(C2=CCCC2=O)c2ccccc2S1 | 90 | 20900 | 61 | 724 |  |  |  |  |  |  |  | 
CC1=Nc2ccc(Cl)cc2S(=O)(=O)N1 |  |  |  |  |  |  | inactive | Active |  |  |  | 
CC(=O)Nc1ccc2c(c1)N(C1=CCCC1=O)CC(C)(C)S2 | 97 |  |  | 6610 |  |  |  |  |  |  |  | 
CCc1ccc2c(c1)N(C1=CCCC1=O)CC(C)(C)S2 | 97 | 6460 | 69 | 155 | inactive | 7410 |  |  | inactive | Dose-dependent effect | 98 | 
Cc1ccc2c(c1)N(C1=CCCC1=O)CC(C)(C)S2 | 89 | 19500 | 78 | 933 |  |  |  |  |  |  |  | 
CC1CN(C2=CCCC2=O)c2cc(C(F)(F)F)ccc2S1 (stereo not given) | 94 | 708 | 63 | 8.32 | inactive | 135 |  |  |  | Dose-dependent effect | 106 | 10
CC(C)CN(CC(C)C)S(=O)(=O)c1ccc2c(c1)N(C1=CCCC1=O)CC(C)(C)S2 | 85 |  |  | 794 |  |  |  |  |  |  |  | 
CC(=O)c1ccc2c(c1)N(C1=CCCC1=O)CC(C)(C)S2 | 88 | 56.2 | 77 | 1.45 | inactive | 117 |  |  | inactive | Dose-dependent effect | 103 | 100
